In ChEMBL document CHEMBL1799956, “Convergent synthesis and biological evaluation of 2-amino-4-(3',4',5'-trimethoxyphenyl)-5-aryl thiazoles as microtubule targeting agents” (J Med Chem, 2011):
Activity calls are given as the source filed them. The calls are words filed in the database; no cut-off is given here.

How the values were obtained:
HeLa [1] = experiment: Induction of apoptosis in human HeLa cells assessed as cleavage of PARP at 10 to 100 nM by Western blotting; conditions: TDE = time-dependent effect
HeLa [2] = experiment: Induction of apoptosis in human HeLa cells assessed activation of caspase 9 at 10 to 100 nM after 48 hrs by Western blot analysis
HeLa [3] = experiment: Induction of apoptosis in human HeLa cells assessed activation of caspase 9 at […] after 24 hrs by Western blot analysis; format: functional, cell-based
Summary of the method: (§1)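 Treated HeLa whole-cell lysates separated by SDS-PAGE and immunoblotted for PARP cleavage, Bcl-2, Bax, pro-caspase-9 and pro-caspase-2.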

HeLa [4] = experiment: Induction of apoptosis in human HeLa cells assessed as abnormal mitotic figures at 10 uM after 24 to 48 hrs using Giemsa's staining by microscopic analysis; format: functional, cell-based
Summary of the method: (§2)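 HeLa treated 48 h, Giemsa stained and examined by light microscopy at 60× magnification.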

HeLa [5] = experiment: Cell cycle arrest in human HeLa cells assessed as decrease of cell population at G1 phase at 1 to 100 nM after 24 hrs using propidium iodide staining by flow cytometry; format: functional, cell-based
Jurkat [6] = experiment: Induction of apoptosis in human Jurkat cells assessed as formation of large cells at 100 uM after 24 to 48 hrs using Giemsa's staining by microscopic analysis; format: functional, cell-based
Summary of the method: (§3)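 Giemsa staining, then light-microscope examination of cell morphology. HeLa and Jurkat cells were exposed to compound for 24 and 48 h. Magnification 60×.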

Jurkat [7] = experiment: Induction of apoptosis in human Jurkat cells assessed as abnormal mitotic figures at 100 uM after 24 to 48 hrs using Giemsa's staining by microscopic analysis; format: functional, cell-based
Summary of the method: as §3

HeLa [8] = experiment: Induction of apoptosis in human HeLa cells assessed as decrease in Bcl2 expression at […] after 24 hrs by Western blot analysis; format: functional, cell-based
Summary of the method: as §1

HeLa [9] = experiment: Cell cycle arrest in human HeLa cells assessed as increase of cell population at G2/M phase at 1 to 100 nM after 48 hrs using propidium iodide staining by flow cytometry; format: functional, cell-based
CCRF-CEM [10] = experiment: Fold resistance, ratio of IC50 for human vinblastine-resistant CEM/VBL100 cells overexpressing P-gp to IC50 for human CEM cells; format: functional
Summary of the method: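 Fold resistance taken as the ratio of IC50 in the resistant line to IC50 in the parental line, each IC50 from dose-response curves of at least three independent experiments.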

Jurkat [11] = experiment: Induction of apoptosis in human Jurkat cells assessed as multinucleation at 100 uM after 24 to 48 hrs using Giemsa's staining by microscopic analysis; format: functional, cell-based
Summary of the method: as §3

MCF7 = experiment: Antiproliferative activity against human MCF7 cells assessed as growth inhibition after 72 hrs by MTT assay; format: functional, cell-based; conditions: MCF7, 72 h
Jurkat [12] = experiment: Induction of apoptosis in human Jurkat cells assessed as abnormal mitotic figures at 10 uM after 24 to 48 hrs using Giemsa's staining by microscopic analysis; format: functional, cell-based
Summary of the method: as §3

HeLa [13] = experiment: Induction of apoptosis in human HeLa cells assessed as increase in cell viability at 100 nM after 48 hrs by flow cytometry in presence of pan-caspase inhibitor z-VAD.fmk; format: functional, cell-based
Summary of the method: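 HeLa incubated 48 h with compound at 100 nM with or without z-VAD.fmk (100 μM); viability measured, mean ± SEM of three independent experiments.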

HeLa [14] = experiment: Induction of apoptosis in human HeLa cells assessed as decrease in Bax expression at […] after 24 hrs by Western blot analysis; format: functional, cell-based
Summary of the method: as §1

HeLa [15] = experiment: Induction of apoptosis in human HeLa cells assessed as increase in mitochondrial ROS production at 100 nM after 48 hrs using H2DCFDA staining by flow cytometry; format: functional, cell-based
Jurkat [16] = experiment: Induction of apoptosis in human Jurkat cells assessed as formation of large cells at 10 uM after 24 to 48 hrs using Giemsa's staining by microscopic analysis; format: functional, cell-based
Summary of the method: as §3

Jurkat [17] = experiment: Cell cycle arrest in human Jurkat cells assessed as decrease of cell population at S phase at 100 nM after 24 hrs using propidium iodide staining by flow cytometry; format: functional, cell-based
HeLa [18] = experiment: Induction of cell cycle arrest at G2/M phase in human HeLa cells assessed as increase in cyclin B1 expression after 24 to 48 hrs by Western blot analysis; format: functional, cell-based
Summary of the method: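 Immunoblot of HeLa lysates after 24 or 48 h of compound treatment at the indicated concentrations. Probed for cyclin B1, p-Cdc2 Y15 and Cdc25c. Slower-migrating Cdc25c bands were taken as a change in phosphorylation.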

HeLa [19] = experiment: Cell cycle arrest in human HeLa cells assessed as decrease of cell population at G1 phase at 1 to 100 nM after 48 hrs using propidium iodide staining by flow cytometry; format: functional, cell-based
HeLa [20] = experiment: Induction of apoptosis in human HeLa cells assessed activation of caspase 2 at 10 to 100 nM after 24 hrs by Western blot analysis
HeLa [21] = experiment: Induction of apoptosis in human HeLa cells assessed as DNA condensation at 10 uM after 24 to 48 hrs using Giemsa's staining by microscopic analysis; format: functional, cell-based
Summary of the method: as §2

HeLa [22] = experiment: Antiproliferative activity against human HeLa cells assessed as growth inhibition after 72 hrs by MTT assay; format: functional, cell-based
K562 = experiment: Antiproliferative activity against human K562 cells assessed as growth inhibition after 72 hrs by MTT assay; format: functional, cell-based; conditions: K562, 72 h
CCRF-CEM [23] = experiment: Antiproliferative activity against human CEM cells assessed as growth inhibition after 72 hrs by MTT assay; format: functional, cell-based
Jurkat [24] = experiment: Cell cycle arrest in human Jurkat cells assessed as decrease of cell population at G1 phase at 1 to 100 nM after 24 hrs using propidium iodide staining by flow cytometry; format: functional, cell-based
Jurkat [25] = experiment: Induction of apoptosis in human Jurkat cells assessed as DNA condensation at 10 uM after 24 to 48 hrs using Giemsa's staining by microscopic analysis; format: functional, cell-based
Summary of the method: as §3

HL-60 = experiment: Antiproliferative activity against human HL60 cells assessed as growth inhibition after 72 hrs by MTT assay; format: functional, cell-based; conditions: HL-60, 72 h
Jurkat [26] = experiment: Antiproliferative activity against human Jurkat cells assessed as growth inhibition after 72 hrs by MTT assay; format: functional, cell-based
Jurkat [27] = experiment: Induction of apoptosis in human Jurkat cells assessed as formation of large cytoplasmic vacuoles at 10 uM after 24 to 48 hrs using Giemsa's staining by microscopic analysis; format: functional, cell-based
Summary of the method: as §3

HeLa [28] = experiment: Induction of apoptosis in human HeLa cells assessed as reduction in p53 expression at […] after 24 hrs by Western blot analysis; format: functional, cell-based
Summary of the method: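 Western blot of HeLa whole-cell lysates, separated by SDS-PAGE and probed with antibodies to p-γH2AX Ser139, p53 and p21waf/cip1. Cells were treated at the indicated concentrations for 24 or 48 h.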

HeLa [29] = experiment: Induction of morphological changes in human HeLa cells assessed as appearance of giant interphase with multiple nuclei of different sizes at 10 nM after 24 hrs using phalloidintetramethylrhodamine B isothiocyanate staining by microscopy; format: functional, cell-based
Summary of the method: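 HeLa cells were incubated with compound for 24 h. F-actin was stained with a phalloidin–tetramethylrhodamine B isothiocyanate conjugate and nuclei were counterstained with DAPI. Cells were then examined by fluorescence microscopy.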

IC50 (MCF7): 44 nM
IC50 (HeLa [22]): 0.03 nM
IC50 (K562): 0.07 nM
IC50 (CCRF-CEM [23]): 0.9 nM
IC50 (HL-60): 0.9 nM
IC50 (Jurkat [26]): 0.14 nM
SMILES: CCOc1ccc(-c2sc(N)nc2-c2cc(OC)c(OC)c(OC)c2)cc1
Activity (HeLa [1]): tde
Activity (HeLa [2]): inactive
Activity (HeLa [3]): inactive
Activity (HeLa [4]): Active
Activity (HeLa [5]): Active
Activity (Jurkat [6]): Active
Activity (Jurkat [7]): Active
Activity (HeLa [8]): inactive
Activity (HeLa [9]): Active
Ratio IC50 (CCRF-CEM [10]): 0.9
Activity (Jurkat [11]): Active
Activity (Jurkat [12]): Active
Activity (HeLa [13]): inactive
Activity (HeLa [14]): inactive
Activity (HeLa [15]): Active
Activity (Jurkat [16]): Active
Activity (Jurkat [17]): Active
Activity (HeLa [18]): Dose-dependent effect
Activity (HeLa [19]): Active
Activity (HeLa [20]): Active
Activity (HeLa [21]): Active
Activity (Jurkat [24]): Active
Activity (Jurkat [25]): Active
Activity (Jurkat [27]): Active
Activity (HeLa [28]): inactive
Activity (HeLa [29]): Active
